Values belong to the compound of their own block, whether it stands above or below them.
What was measured:
[1] = Effective concentration against Huh 7 cells; assay type: functional, cell-based, Homo sapiens
Method in brief: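 HCV subgenomic replicon cells with luciferase readout, seeded at 6000 cells/well, compound added right after seeding, 48 h incubation. Cells then lysed and luciferase activity in lysate measured. Replicon RNA reduction inferred from the luciferase drop; EC50 is the concentration giving 50% reduction of viral replication.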

[2] = Cytotoxicity determined in Huh 7 cells; assay type: cell-based; conditions: human
Method in brief: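 Huh7 cells; viability read by colorimetric MTT assay. CC50 taken as the concentration that cuts cell viability by 50%.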

SMILES: Nc1ncnc2c1ncn2[C@@H]1O[C@H](CCP(=O)(O)O)[C@@H](O)[C@H]1O
EC50 [1]: 200 µM
CC50 [2]: > 300 µM

SMILES: Nc1ncnc2c1ncn2[C@@H]1O[C@H](OCP(=O)(O)O)[C@@H](O)[C@H]1O
EC50 [1]: 65 µM
CC50 [2]: > 300 µM

SMILES: C[C@@]1(O)[C@H](O)[C@@H](CCP(=O)(O)O)O[C@H]1n1cnc2c(N)ncnc21
EC50 [1]: 35 µM
CC50 [2]: > 300 µM

The next compounds have a lower EC50 [1] than those just listed; values first:

EC50 [1]: 25 µM
SMILES: CC(C)(C)C(=O)SCCOP(=O)(CC[C@H]1O[C@@H](n2cnc3c(N)ncnc32)[C@](C)(O)[C@@H]1O)OCCSC(=O)C(C)(C)C
CC50 [2]: 30 µM

EC50 [1]: 30 µM
SMILES: Nc1ncnc2c1ncn2[C@@H]1C[C@H](OCP(=O)(O)O)[C@@H](O)[C@H]1O
CC50 [2]: 300 µM

— ChEMBL document CHEMBL1143599, “Design, synthesis, and antiviral activity of adenosine 5'-phosphonate analogues as chain terminators against hepatitis C virus” (J Med Chem, 2005)
